The record followed here is ChEMBL document CHEMBL4513216, “Probing the Open Global Health Chemical Diversity Library for Multistage-Active Starting Points for Next-Generation Antimalarials” (ACS Infect Dis, 2020).

This data set is described as follows: Toxicity liver stage against HepG2, at 10uM. Set-up: test concentration 10 uM, cell line HepG2-A16-CD81EGFP. The settings on record: human, HepG2-A16-CD81EGFP cells; read-out: INHIBITION
Type of data set: cell-based. The essentials:
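Uninfected HepG2-A16-CD81EGFP cells, 3 × 10^3 per well, 1536-well, plated on prespotted compound at 10 μM final, parasite-free screening media added to match infected plates; puromycin 10 μM positive, DMSO 0.5% negative; run in parallel with 48 h PbLuc assay at 37 °C, 5% CO2; viability by CellTiter-Glo luminescence, normalized to controls.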

In the case of `Cc1nsc(N2CCCN(C(=O)c3ccc4[nH]ccc4c3)CC2)n1`, the cytotoxicity at 10 µM stood at 0.997%.
To `Cc1nn(C2CCCC2)c2c1C(c1ccc3c(c1)OCO3)SCC(=O)N2` (stereo not drawn) belongs -1.52%.
`O=C(N[C@@H]1CC[C@@H](N2CCOCC2)[C@@H]1O)c1cnn2cccnc12`: the cytotoxicity at 10 µM was -27.1%.
In the case of `CC(=O)Nc1nc(C(=O)NC(C)c2ccc(F)c(F)c2)cs1` (stereo not drawn), the cytotoxicity at 10 µM is -5.39%.
To `Cc1cccc(N2CC3(CCN(Cc4nccn4C)C3)CC2=O)c1` (stereo not drawn) belongs -78.6%.
For `Cc1ncnc2c1CCN(S(=O)(=O)C1CC1)CC2`, the cytotoxicity at 10 µM is -108%.
`COC(=O)c1cccc(C(=O)N2CCCC(n3cncn3)C2)c1` (stereo not drawn): the cytotoxicity at 10 µM was -6.48%.
`N#Cc1cn(C2CC2)c(=O)n(CC(O)c2ccc(Cl)cc2)c1=O` (stereo not drawn): the cytotoxicity at 10 µM was -5.78%.
`Cc1cncc(C(=O)N2CCC3(CC2)NC(=O)CC3c2ccccc2)c1` (stereo not drawn): the cytotoxicity at 10 µM was -78.1%.
Take `Cc1nc2c(c(=O)n1C)CN(C(=O)C1CCCN(C(N)=O)C1)C2` (stereo not drawn): the cytotoxicity at 10 µM is -2.38%.
As for `Clc1ccc(CN2CCCCC2Cn2cncn2)c2ncccc12` (stereo not drawn), the cytotoxicity at 10 µM is -4.66%.
To `CCc1ccc(CNC2(c3ccc(F)cc3)CCOCC2)o1` belongs 4.68%; to `CCOC(=O)CC(C)NC(=O)c1cn(Cc2ccccc2F)nn1` (stereo not drawn), -4.75%.
Turning to `CCCN1CCc2[nH]cnc2C12CCN(C(=O)Cn1ccnc1C)CC2`, the cytotoxicity at 10 µM was 13.7%.
Consider `CC(C)CCN(C)Cc1nc2c(cnn2C)c(=O)[nH]1`, for which the cytotoxicity at 10 µM is -11.2%.
Turning to `Cc1cc(C)c2ncn(CC(C)(C)CO)c(=O)c2c1`, the cytotoxicity at 10 µM turned out to be 15.4%.
Consider `CC[C@@H]1N(Cc2ccsc2)CCC[C@]12CCC(=O)N2C`, for which the cytotoxicity at 10 µM was 10%.
As to `Cn1cc(CN2CCCC(Cn3cc(CCCO)nn3)C2)cn1` (stereo not drawn), the cytotoxicity at 10 µM is -3.51%.
The value for `O=C(NCC1(c2ccc(F)cc2)CCC1)N1CCC2(C1)OCCO2` was 2.58%; that for `CCc1cc(CNC(=O)NCC(c2ccco2)N2CCCC2)[nH]n1` (stereo not drawn) was 0.238%; that for `Cc1ccc(-c2nc(CN3CCOCC3)no2)cc1N1CCNC1=O` was -5.73%.
Consider `CC(=O)N1CCCC1c1ccc(Br)cn1` (stereo not drawn), for which the cytotoxicity at 10 µM is 4.29%.
The value for `CCC(C(=O)N1CCN(C(=O)N2CCOCC2)CC1)n1cccn1` (stereo not drawn) was 2.35%; that for `COCCC1(CO)CCCN(C(=O)c2cc(C#N)c(=O)[nH]c2C)C1` (stereo not drawn) was -37.7%.
Consider `CN1CCN(C(=O)CC2CCN(CCc3ccccn3)CC2)CC1`, for which the cytotoxicity at 10 µM was -2.89%.
`CCOCCNC(=O)c1cccc(Cn2nc(C)cc2C)c1`: the cytotoxicity at 10 µM is -7.69%.
Regarding `c1ccc(OCCNCc2cccs2)nc1`, the cytotoxicity at 10 µM was -3.26%.
With `CNC(=O)CCc1cc(C)nc(C2CCCCN2)n1` (stereo not drawn), the cytotoxicity at 10 µM is -9.83%.
In the case of `CCOCCCNC(=O)C1(C)CCC(=O)N1c1ccccc1OC` (stereo not drawn), the cytotoxicity at 10 µM is 2.89%.
Take `Cn1nnnc1SCCNC(=O)c1cccc2ccnn12`: the cytotoxicity at 10 µM is -59.1%.
As to `CCO[C@H]1CO[C@@]2(CCCN(C(=O)c3ccc(OC)c(F)c3)C2)C1`, the cytotoxicity at 10 µM was found to be 5.69%.
Turning to `CCCOCCOC(=O)c1ccc2c(c1)[nH]c(=O)n2C`, the cytotoxicity at 10 µM was -16.4%.
The value for `Cn1cc(CNC2CC3(CCN(CC4CC4)CC3)c3ccccc32)cn1` (stereo not drawn) was -8.22%; that for `O=C(c1ccc2c(c1)OCO2)N1CCN(c2cnccn2)CC1` was -7.1%; that for `CCNC(=O)NC1CCCN(c2ccc(C)cc2)C1=O` (stereo not drawn) was 0.732%.
To `Cc1ccc(CSCCn2nc3ccccn3c2=O)cc1` belongs 5.64%; to `CN1CCCC(c2ccnc(C(=O)NCC3CC3)c2)C1` (stereo not drawn), 3.89%; to `CCc1ncc(CN2CCC3(CCCN(CC4CCC4)C3)C2)cn1` (stereo not drawn), -7.07%.
With `CNC(=O)[C@@]12CCCN(c3ncccn3)[C@@H]1CN(c1ncc(C)cn1)C2`, the cytotoxicity at 10 µM worked out at 3.97%.
As to `COc1cc(OC)c(C2CC(=O)Oc3cc(C)[nH]c(=O)c32)cc1OC` (stereo not drawn), the cytotoxicity at 10 µM is -4.81%.
The value for `Cn1cnc(S(=O)(=O)N2CC3(CCN(c4ccccc4)C3)C2)c1` was -91.7%; that for `COC(=O)[C@H](CCSC)NC(=O)Cn1ccc2c(Cl)cccc21` was 2.17%; that for `CC(NC(=O)CNCCn1cccn1)c1ccc2c(c1)OCCO2` (stereo not drawn) was -13%.
Turning to `O=C(O)CCCc1ccc2c(c1)CC(=O)N2`, the cytotoxicity at 10 µM turned out to be 1.51%.
Consider `CCc1nc(CN2CCN(C(=O)N3CCCCC3)CC2)cs1`, for which the cytotoxicity at 10 µM is -16%.
For `CCS(=O)(=O)N1CC[C@H](OC)[C@H]2CN(Cc3ccncc3)C[C@H]21`, the cytotoxicity at 10 µM is 10.3%.
As for `c1ccc(Cc2noc(CN3CCCC3Cn3cccn3)n2)cc1` (stereo not drawn), the cytotoxicity at 10 µM is -2.57%.
The value for `CC1(C)Cc2ccc(C(=O)NC3CCOCC3)c(O)c2O1` was -7.92%.
The value for `Cc1cc(C)nc(N2CCC(OCCN3CCCCC3)C2)n1` (stereo not drawn) was -53.6%; that for `CC(C)(C)C(=O)NS(=O)(=O)c1ccc(C#N)cc1C(F)(F)F` was -7.52%; that for `O=C(c1cnc(-c2cnccn2)s1)N1CCCC(n2cccn2)C1` (stereo not drawn) was -9.04%.
As to `O=C(C1CCN(c2ncnc3cccc(F)c23)CC1)N1CCCC1`, the cytotoxicity at 10 µM is 3.76%.
Consider `CCOC1CCCN(C(=O)c2cnc3c(cnn3C3CCCC3)c2)C1` (stereo not drawn), for which the cytotoxicity at 10 µM is -3.74%.
Take `CCC(O)CN(Cc1ccccc1)S(=O)(=O)c1cnc(C)s1` (stereo not drawn): the cytotoxicity at 10 µM was -42.5%.
On to `CN(Cc1ccco1)C(=O)CN1CCCCC1Cn1cccn1` (stereo not drawn), for which the cytotoxicity at 10 µM was found to be 2.91%.
For `CCN1CC(C(=O)N(C)Cc2cc3cc(F)ccc3[nH]2)CC1=O` (stereo not drawn), the cytotoxicity at 10 µM worked out at 0.782%.
With `CN(Cc1ccco1)Cc1ccccc1CNC(=O)c1cc[nH]n1`, the cytotoxicity at 10 µM was -8.11%.
As for `CC1CN(C)CCN1C(=O)c1ccn(-c2ccccc2Cl)n1` (stereo not drawn), the cytotoxicity at 10 µM is -6.33%.
As for `Cc1ccoc1C(=O)N1CC[C@@]2(C[C@H](NS(C)(=O)=O)CCO2)C1`, the cytotoxicity at 10 µM was 7.43%.
As for `Cc1ccc(N2CCCN(C(=O)CC3C=CCC3)CC2)nn1` (stereo not drawn), the cytotoxicity at 10 µM is -9.2%.
As to `CN(C)C(=O)CN1CCC2(C1)CN(CC1CCOCC1)C2`, the cytotoxicity at 10 µM is -9.91%.
As to `CCC(=O)N1CCN(c2ccc(C(=O)OC)cc2)CC1C` (stereo not drawn), the cytotoxicity at 10 µM is -13.5%.
On to `Clc1ccc(CN2CCC3(CC2)CC(c2cccnc2)=NO3)cc1`, for which the cytotoxicity at 10 µM is 17.5%.
Take `Cc1noc(C)c1CN1CCOCC12CCN(c1ncccn1)CC2`: the cytotoxicity at 10 µM is -104%.
Take `CCc1cc(N(C)Cc2c(C)nn(C)c2C)n2nccc2n1`: the cytotoxicity at 10 µM amounted to 0.613%.
Consider `CC(C)Cc1nc(CNCc2cccc(N3CCCC3=O)c2)no1`, for which the cytotoxicity at 10 µM came out at 0.753%.
As for `O=C(O)c1cc(-c2cccnc2)cc(S(=O)(=O)NCc2ccccn2)c1`, the cytotoxicity at 10 µM was -49.9%.
Regarding `CCNC(=O)[C@@H]1C[C@@H](NC(=O)c2ccc(C)cc2O)CN1CCCSC`, the cytotoxicity at 10 µM was -125%.
The value for `CC(=O)N1CCN(S(=O)(=O)c2ccc(C)c(F)c2)CC1` was -9.42%.
Take `c1ccc(OCCN2CCC(c3cnccn3)CC2)cc1`: the cytotoxicity at 10 µM was found to be 7.56%.
With `CC(C)NC(=O)c1cc(-c2ccc(S(C)(=O)=O)cc2)nc2c1cnn2C`, the cytotoxicity at 10 µM is 4.21%.
As for `Cc1ccc(C(=O)N2CCOCC2)cc1NCc1ccsc1`, the cytotoxicity at 10 µM is -6.96%.
In the case of `Cc1cnn(CC2CN(Cc3nc(C)c(C)o3)CCO2)c1` (stereo not drawn), the cytotoxicity at 10 µM was -3.88%.
Turning to `OC(c1cccs1)C1CCN(c2ncccn2)CC1` (stereo not drawn), the cytotoxicity at 10 µM is -52.5%.
Consider `CC(C)Cc1ncc2c(n1)CN(c1nc(N(C)C)nc3c1CCCC3)C2`, for which the cytotoxicity at 10 µM is 2.27%.
Take `CCOC(C)C(=O)NCCNS(C)(=O)=O` (stereo not drawn): the cytotoxicity at 10 µM was -5.29%.
`Cc1nccn1Cc1nnc(C2CCN(c3ccncc3F)CC2)n1C`: the cytotoxicity at 10 µM was -9.36%.
Take `c1cnn(CC2CCCCN2Cc2nc(-c3ccsc3)no2)c1` (stereo not drawn): the cytotoxicity at 10 µM is -12.2%.
As for `Cc1ccc2nc(CNc3ccccc3C(=O)NC3CC3)cn2c1`, the cytotoxicity at 10 µM came out at 3.16%.
`Cc1oc(-c2ccco2)nc1CC(=O)N1CCN(CC(C)O)CC1` (stereo not drawn): the cytotoxicity at 10 µM is -11.4%.
With `CC(C)c1noc(C(C)N2CCC(c3nc4ccccc4o3)CC2)n1` (stereo not drawn), the cytotoxicity at 10 µM is 8.05%.
The value for `c1cncc(OCc2n[nH]c3c2CN(Cc2cccs2)C3)c1` was -113%; that for `CC(C)N(CCNc1nc(C2CCCC2)nc2c1cnn2C)C(C)C` was 5.29%; that for `O=C(NC1CCCN(c2ccc(OC(F)F)cc2)C1)c1ccon1` (stereo not drawn) was -7%.
Take `Cc1cccc(OCC2CCCN(C(=O)CN(C)C3CCNCC3)C2)c1` (stereo not drawn): the cytotoxicity at 10 µM is -8.4%.
`O=C(O)C1(n2ccc(-c3ccco3)n2)CCN(Cc2ccccn2)CC1`: the cytotoxicity at 10 µM is -137%.
For the compound `CN(C(=O)Cc1ccc2c(c1)OCCO2)C1CCCCC1`, the cytotoxicity at 10 µM came out at 2.89%.
`CN(C)CCN(Cc1ccc(C#N)cc1)C(=O)c1ccn(C)c(=O)c1`: the cytotoxicity at 10 µM was 16.8%.
For the compound `CCOC(=O)N1CCN(C(=O)Cc2c(C)nc(C)[nH]c2=O)CC1`, the cytotoxicity at 10 µM is -6.31%.
With `Cn1nnc2c(N3CC(C(=O)NCc4ccccc4F)C3)ncnc21`, the cytotoxicity at 10 µM worked out at 0.447%.
As to `COc1c(Br)c(CC2CC(CO)=NO2)c(OC)c2c1OCO2` (stereo not drawn), the cytotoxicity at 10 µM worked out at 6.36%.
Turning to `Cc1cc(NC(=O)N(CCO)Cc2ccsc2)no1`, the cytotoxicity at 10 µM is -5.57%.
`Cn1cnc2c1CCN(CCS(=O)(=O)c1ccccc1)C2`: the cytotoxicity at 10 µM is -3.32%.
In the case of `O=C(CCCn1cncn1)N1CCC2(CCCNC2=O)C1` (stereo not drawn), the cytotoxicity at 10 µM was -3.89%.
The value for `Cc1nc2c(c(N(C)CC3Cc4ccccc4CN3C)n1)CCNCC2` (stereo not drawn) was -29%.
`CN1CCCCC1c1ccc(-n2ccnc2)nc1` (stereo not drawn): the cytotoxicity at 10 µM was 5.01%.
The value for `CCNc1cc2c(nn1)CCN(C(=O)c1ccc3c(c1)OCO3)C2` was -13.5%; that for `Cc1c[nH]nc1C1CCN(C(=O)C2CCOCC2)C1` (stereo not drawn) was 4.71%.
